From ChEMBL document CHEMBL5136984, “Synthesis and antiproliferative activity of 6BrCaQ-TPP conjugates for targeting the mitochondrial heat shock protein TRAP1” (Eur J Med Chem, 2022)
The source made the active and inactive calls. No cut-off for these calls is given here.

What was measured:
[1] = test system: MDA-MB-231; test: Cytotoxicity against human MDA-MB-231 cells assessed as concentration required for complete tumor growth inhibition incubated for 72 hrs by Celltiter Glo assay; format: functional
Summary of the method: (§1)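 MDA-MB-231 cells exposed for 72 h; survival quantified by CellTiter Glo luminescence. GI50 = 50% growth inhibition; TGI = concentration at which final cell number equals the starting number; LC50 and IC50 also derived from the same curves.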

[2] = test system: MDA-MB-231; test: Cytotoxicity against human MDA-MB-231 cells assessed as induction of cell death incubated for 72 hrs by Celltiter Glo assay; format: functional; settings: read-out: LC50 (the source's name)
Summary of the method: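 MDA-MB-231 cells were exposed to compounds for 72 h, and survival was quantified by CellTiter-Glo luminescence. From the curves, GI50 (50% growth inhibition), TGI (cell number equal to that at start), LC50 (end cell number 50% of start) and IC50 (50% inhibition of cell activity) were derived.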

[3] = test system: MDA-MB-231; test: Cytotoxicity against human MDA-MB-231 cells assessed as cell growth inhibition incubated for 72 hrs by Celltiter Glo assay; format: functional, cell-based; settings: for IC50: MDA-MB-231, 72 h; for GI50: MDA-MB-231, time 72 hrs; summary of the method: as §1
[4] = test system: HT-29; test: Downregulation of HSP70 protein expression in human HT-29 cells at 0.1 to 0.5 uM incubated for 24 hrs by Western blot analysis; format: functional, cell-based; settings: dose 0.1-0.5 µM
Summary of the method: (§2)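 HT-29 cells treated 24 h, lysed in RIPA with protease inhibitors 30 min on ice. 30 µg protein denatured at 95 °C with β-mercaptoethanol, run on 4–15% stain-free gels, transferred to PVDF. Blocked in 5% milk/TBS-Tween, primary antibody overnight at 4 °C, HRP secondary 1 h, ECL detection. Signals normalized to stain-free total protein. Blots in duplicate.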

[5] = test system: K562; test: Cytotoxicity against human K562 cells assessed as induction of cell death incubated for 72 hrs by MTT assay; format: functional; settings: read-out: LC50 (the source's name)
Summary of the method: (§3)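 Cells were seeded at 2,500 per well and treated 24 h later for 72 h, with 4 replicates per condition and at least three independent experiments. MTT (5 mg/mL solution) was added for 2 h, then the medium was replaced by DMSO. Absorbance at 570 nm was blank-corrected using cell-free wells containing compound, and untreated cells were set as 100% metabolic activity.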

[6] = test system: HCT-116; test: Cytotoxicity against human HCT-116 cells assessed as induction of cell death incubated for 72 hrs by MTT assay; format: functional; settings: read-out: LC50 (the source's name); summary of the method: as §3
[7] = target: T1, Heat shock factor protein 1 (Homo sapiens) (UniProt Q00613); test: Induction of HSF-1 degradation in human HT-29 cells at 0.5 uM incubated for 24 hrs by Western blot analysis; format: cell-based; summary of the method: as §2
T1 sequence (whole entry): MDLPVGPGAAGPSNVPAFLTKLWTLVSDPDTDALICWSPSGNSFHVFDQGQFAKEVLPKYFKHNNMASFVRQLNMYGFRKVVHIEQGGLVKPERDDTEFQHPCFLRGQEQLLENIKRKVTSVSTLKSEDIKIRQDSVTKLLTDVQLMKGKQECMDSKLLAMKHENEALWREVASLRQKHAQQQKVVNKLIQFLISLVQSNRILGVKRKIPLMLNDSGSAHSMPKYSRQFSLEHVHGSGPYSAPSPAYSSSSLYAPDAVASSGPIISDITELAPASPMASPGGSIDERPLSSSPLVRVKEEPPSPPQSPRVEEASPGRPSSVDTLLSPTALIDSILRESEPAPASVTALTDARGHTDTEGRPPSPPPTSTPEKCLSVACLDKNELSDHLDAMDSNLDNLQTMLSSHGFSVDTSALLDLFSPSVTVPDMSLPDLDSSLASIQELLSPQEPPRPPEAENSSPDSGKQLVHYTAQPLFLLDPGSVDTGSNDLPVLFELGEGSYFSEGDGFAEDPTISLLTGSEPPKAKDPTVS

[8] = test system: HT-29; test: Induction of mitochondrial membrane potential depolarization in human HT-29 cells assessed as reduction in fluorescence intensity at 0.1 to 1 uM measured after 2 to 6 hrs by TMRE staining based analysis relative to control; format: functional; parameters: scale not given: the % may be the effect or the level left; settings: dose 0.1-1 µM, time 2-6 hrs
Summary of the method: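 HT-29 cells (2,500/well) seeded the day before, exposed 2, 3 or 6 h at 0.1, 0.5 and 1 µM. CCCP 50 µM for 20 min served as depolarization control. TMRE added at 200 nM final for 20 min at 37 °C, fluorescence read by microplate, relative to untreated cells. 3–8 replicate wells per condition.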

[9] = test system: HT-29; test: Cytotoxicity against human HT-29 cells assessed as dead cells at 0.1 to 2 uM incubated for 72 hrs by trypan blue staining based optical microscopic analysis relative to control; format: functional; settings: dose 0.1-2 µM
Summary of the method: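 HT-29 cells were grown in McCoy medium with 10% FBS and 2 mM L-glutamine at 37 °C under 5% CO2, seeded at 30,000 per well and treated 24 h later for 72 h. Cells were PBS-washed, trypsinized, mixed 1:1 with trypan blue, and viable and dead cells were counted by light microscopy. Each condition was run three times.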

[10] = test system: HT-29; test: Downregulation of HSP27 protein expression in human HT-29 cells at 0.1 to 0.5 uM incubated for 24 hrs by Western blot analysis; format: functional, cell-based; settings: dose 0.1-0.5 µM; summary of the method: as §2
[11] = test system: HT-29; test: Cytotoxicity against human HT-29 cells assessed as inhibition of cell growth incubated for 72 hrs by MTT assay; format: functional, cell-based; settings: HT-29, 72 h
Summary of the method: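 HT-29 cells (McCoy medium, 10% FBS, 2 mM glutamine) seeded at 2,500/well, treated 24 h later for 72 h. MTT (5 mg/mL solution) 2 h, formazan dissolved in DMSO, A570 corrected for cell-free blanks with compound. Untreated wells set as 100%. Quadruplicates, at least three independent experiments.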

[12] = test system: HT-29; test: Downregulation of SDHB protein expression in human HT-29 cells incubated for 24 hrs by Western blot analysis; format: functional, cell-based; settings: dose 0.1-1 µM, DDE = dose-dependent effect
Summary of the method: (§4)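 HT-29 cells exposed 24 h at 0.1, 0.5 and 1 µM; RIPA lysates, 30 µg protein on 4–15% stain-free SDS-PAGE, PVDF transfer. Anti-SDH-A (mouse, 1:500) or anti-SDH-B (rabbit, 1:250) overnight at 4 °C, HRP secondary, ECL. Densitometry normalized to stain-free total protein; duplicate blots.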

[13] = test system: HT-29; test: Cytotoxicity against human HT-29 cells assessed as cell mortality at 0.1 to 1 uM incubated for 2 to 6 hrs by MTT assay; format: toxicity, cell-based; settings: ht-29, 1 µM, dose lower 0.1 µM, time lower 2 hrs, dose upper 1 µM, time upper 6 hrs
[14] = test system: PC-3; test: Cytotoxicity against human PC-3 cells assessed as induction of cell death incubated for 72 hrs by MTS assay; format: functional; settings: read-out: LC50 (the source's name)
[15] = test system: HCT-116; test: Cytotoxicity against human HCT-116 cells assessed as cell viability at 1 uM incubated for 72 hrs by MTT assay relative to control; format: functional; settings: read-out: Activity
Summary of the method: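 MTT read-out after 72 h exposure; 2,500 cells/well seeded and treated 24 h later. MTT solution (5 mg/mL) added for 2 h, medium replaced by DMSO, absorbance at 570 nm corrected for cell-free blanks with compound. Untreated cells taken as 100% metabolic activity. Quadruplicate wells, experiment repeated at least three times.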

[16] = test system: MDA-MB-231; test: Cytotoxicity against human MDA-MB-231 cells assessed as induction of cell death incubated for 72 hrs by MTT assay; format: functional; settings: read-out: LC50 (the source's name); summary of the method: as §3
[17] = test system: HT-29; test: Cytotoxicity against human HT-29 cells assessed as reduction in viable cells incubated for 72 hrs by trypan blue staining based optical microscopic analysis relative to control; format: functional, cell-based; settings: HT-29, 72 h
Summary of the method: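 HT-29 cells seeded at 30,000/well, treated 24 h later for 72 h. Cells washed with PBS, trypsinized, resuspended in medium and mixed 1:1 with trypan blue. Viable and dead cells counted by optical microscopy on a counting slide. Each condition analysed 3 times.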

[18] = test system: HT-29; test: Downregulation of SDHA protein expression in human HT-29 cells incubated for 24 hrs by Western blot analysis; format: functional, cell-based; settings: dose 0.1-1 µM, DDE = dose-dependent effect; summary of the method: as §4
[19] = Drug localization in vesicle of human A549 cells at 2 uM measured after 4 hrs by MitoTracker Deep Red based confocal microscopic analysis; settings: a549, 4 h

SMILES	EC [1]	CC50 [2]	IC50 [3]	GI50 [3]	also measured
Cn1c(=O)c(NC(=O)c2ccc(OCCCCC[P+](c3ccccc3)(c3ccccc3)c3ccccc3)cc2)cc2cc(Br)ccc21.[Br-]	0.093 µM	100 nM	87 nM	83 nM	
Cn1c(=O)c(NC(=O)c2ccc(OCCC[P+](c3ccccc3)(c3ccccc3)c3ccccc3)cc2)cc2cc(Br)ccc21.[Br-]	0.16 µM	380 nM		60 nM	
Cn1c(=O)c(NC(=O)c2ccc(OCCCCCCCCCCCC[P+](c3ccccc3)(c3ccccc3)c3ccccc3)cc2)cc2cc(Br)ccc21.[Br-]	15.2 µM	17900 nM		11000 nM	
Cn1c(=O)c(NC(=O)c2ccc(OCCCCCCCCCC[P+](c3ccccc3)(c3ccccc3)c3ccccc3)cc2)cc2cc(Br)ccc21.[Br-]	0.037 µM	180 nM	8 nM	8 nM	Activity [4]: Active; CC50 [5]: 107 nM; CC50 [6]: 36 nM; Activity [7]: Active; Activity [8]: <=68%; Activity [9]: <10%; Activity [10]: Active; IC50 [11]: < 100 nM; Activity [12]: Dde; Activity [13]: Non-Toxic; CC50 [14]: 300 nM; viability at 1 µM [15]: 11%; CC50 [16]: 180 nM; IC50 [17]: < 100 nM; Activity [18]: Dde
Cn1c(=O)c(NC(=O)c2ccc(OCCCCCCCCCCOc3ccc(N(c4ccc(/C=C/c5cc[n+](C)cc5)cc4)c4ccc(/C=C/c5cc[n+](C)cc5)cc4)cc3)cc2)cc2cc(Br)ccc21.[I-].[I-]					Drug uptake [19]: Active; viability at 1 µM [15]: 95%
Cn1c(=O)c(NC(=O)c2ccc(OCCCC[P+](c3ccccc3)(c3ccccc3)c3ccccc3)cc2)cc2cc(Br)ccc21.[Br-]	0.091 µM	110 nM	82 nM	76 nM	
Cn1c(=O)c(NC(=O)c2ccc(OCCCCCCCCCC[P+](c3ccccc3)(c3ccccc3)c3ccccc3)cc2)cc2ccccc21.[Br-]	0.092 µM	310 nM	49 nM	26 nM	
OCCCCCCCCCC[P+](c1ccccc1)(c1ccccc1)c1ccccc1.[Br-]					Activity [8]: <=35%
Cn1c(=O)c(NC(=O)c2ccc(OCCCCCCC[P+](c3ccccc3)(c3ccccc3)c3ccccc3)cc2)cc2cc(Br)ccc21.[Br-]	0.18 µM	490 nM	82 nM	65 nM	
Cn1c(=O)c(NC(=O)c2ccc(O)cc2)cc2cc(Br)ccc21	10.97 µM	17600 nM	7150 nM	5790 nM	
COc1ccc(C(=O)Nc2cc3cc(Br)ccc3n(C)c2=O)cc1	0.16 µM	380 nM		60 nM	CC50 [5]: 48000 nM; CC50 [6]: 7000 nM; Activity [8]: -30%; IC50 [11]: > 20000 nM; CC50 [14]: 10000 nM; CC50 [16]: 2000 nM
Cn1c(=O)c(NC(=O)c2ccc(OCCCCCCCCCCBr)cc2)cc2cc(Br)ccc21			7000 nM		
